# Laboratory results: ChEMBL document CHEMBL2040739, “Effect of phosphodiesterase 7 (PDE7) inhibitors in experimental autoimmune encephalomyelitis mice. Discovery of a new chemically diverse family of compounds” (J Med Chem, 2012)
# The source made the active and inactive calls. The rule behind the calls is not given here.
# Tests used:
# [1] = target: T1, High affinity 3',5'-cyclic-AMP phosphodiesterase 7A (Homo sapiens, UniProt Q13946); test: Inhibition of human recombinant PDE7A1-mediated [3H]cAMP hydrolysis at 10 uM after 20 mins by scintillation proximity assay
# Summary of the method: (§1)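 Scintillation proximity assay with human recombinant full-length enzyme: PDE7A1 or PDE3A at 0.02 unit, or PDE7B at 0.5 unit. Enzyme incubated with 5 nCi [3H]cAMP for 20 min at 30 °C. SPA beads added, shaken 1 h at room temperature, then settled 30 min before counting. Single-point screens at 10 μM run in duplicate. IC50 from a sigmoidal dose−response fit.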
# Astrocyte [2] = test: Antiinflammatory activity in rat astrocytes assessed as inhibition of LPS-induced nitrite production at 30 uM incubated for 1 hr prior to LPS-challenge measured after 24 hrs by Griess method; type: functional, cell-based
# Summary of the method: (§2)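 Glial cells from neonatal rat cerebral cortex; microglia and astrocytes separated by shaking and cultured 1 week. Purity >98% by OX42 and GFAP staining. Microglia kept with 10 ng/mL GM-CSF. Cells given compound for 1 h, then LPS (10 μg/mL) for 24 h. Nitrite in the supernatant measured by Griess reaction at 492/540 nm. Mean ± SD of six replications in three experiments.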
# Microglia [3] = test: Antiinflammatory activity in rat microglia cells assessed as inhibition of LPS-induced nitrite production at 30 uM incubated for 1 hr prior to LPS-challenge measured after 24 hrs by Griess method; type: functional, cell-based; summary of the method: as §2
# [4] = Cytotoxicity against rat astrocytes at 5 to 10 uM after 16 hrs by MTT assay; type: cell-based; conditions: astrocyte
# Summary of the method: (§3)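 Primary neonatal rat cortical astrocytes or microglia, after 1 week in culture, exposed to compound for 16 h. MTT at 0.5 mg/mL for 4 h, then solubilized in 10% SDS/0.01 M HCl for 12 h in the dark. Absorbance read at 595 nm. Six replications in three experiments.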
# [5] = Cytotoxicity against rat microglia cells at 5 to 10 uM after 16 hrs by MTT assay; type: cell-based; summary of the method: as §3
# Astrocyte [6] = test: Antiinflammatory activity in rat astrocytes assessed as inhibition of LPS-induced nitrite production at 5 to 10 uM incubated for 1 hr prior to LPS-challenge measured after 24 hrs by Griess method; type: functional, cell-based; summary of the method: as §2
# [7] = target: T1, High affinity 3',5'-cyclic-AMP phosphodiesterase 7A; test: Inhibition of human recombinant PDE7A1-mediated [3H]cAMP hydrolysis after 20 mins by scintillation proximity assay; summary of the method: as §1
# [8] = target: T2, cGMP-inhibited 3',5'-cyclic phosphodiesterase 3A (Homo sapiens, UniProt Q14432); test: Inhibition of human recombinant PDE3A-mediated [3H]cAMP hydrolysis at 10 uM after 20 mins by scintillation proximity assay; summary of the method: as §1
# Microglia [9] = test: Antiinflammatory activity in rat microglia cells assessed as inhibition of LPS-induced nitrite production at 5 to 10 uM incubated for 1 hr prior to LPS-challenge measured after 24 hrs by Griess method; type: functional, cell-based; summary of the method: as §2
# Homo sapiens [10] = organism: Homo sapiens; test: Selectivity index, ratio of IC50 for human recombinant PDE7A1 to IC50 for human recombinant PDE3A
# Summary of the method: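 Ratio of IC50 values for PDE7A1 and PDE3A, each obtained by scintillation proximity assay with [3H]cAMP for 20 min at 30 °C.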
# [11] = target: T2, cGMP-inhibited 3',5'-cyclic phosphodiesterase 3A; test: Inhibition of human recombinant PDE3A-mediated [3H]cAMP hydrolysis after 20 mins by scintillation proximity assay; summary of the method: as §1
# [12] = target: T1, High affinity 3',5'-cyclic-AMP phosphodiesterase 7A; test: Inhibition of PDE7A1
# [13] = target: T3, High affinity 3',5'-cyclic-AMP phosphodiesterase 7A (Mus musculus) (UniProt P70453); test: Inhibition of PDE7A1 in mouse RAW cells assessed as increase in cAMP level at 10 to 30 uM after 60 mins by enzyme immunoassay; type: cell-based
# T3 sequence (whole entry): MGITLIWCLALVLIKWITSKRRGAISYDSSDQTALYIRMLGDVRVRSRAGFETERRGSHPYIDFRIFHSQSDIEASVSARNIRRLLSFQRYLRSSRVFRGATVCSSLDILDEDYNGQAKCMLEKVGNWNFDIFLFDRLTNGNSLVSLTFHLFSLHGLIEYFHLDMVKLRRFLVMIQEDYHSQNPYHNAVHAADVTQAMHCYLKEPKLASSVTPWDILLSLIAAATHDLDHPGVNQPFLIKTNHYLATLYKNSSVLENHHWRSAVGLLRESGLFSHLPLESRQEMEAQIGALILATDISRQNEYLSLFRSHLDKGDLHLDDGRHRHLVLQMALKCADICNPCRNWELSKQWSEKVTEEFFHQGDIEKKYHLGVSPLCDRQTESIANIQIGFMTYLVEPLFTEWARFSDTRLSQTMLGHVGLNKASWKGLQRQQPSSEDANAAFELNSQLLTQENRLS
# Summary of the method: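 RAW cells seeded at 3 × 10^4 per well and incubated overnight. Compound added for 60 min at 10 or 30 μM. Intracellular cAMP quantified by enzyme immunoassay kit.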
# [14] = target: T1, High affinity 3',5'-cyclic-AMP phosphodiesterase 7A; test: Competitive inhibition of human recombinant PDE7A1 using 5 nM to 2 uM cAMP as substrate by Lineweaver-Burk plot analysis
# Summary of the method: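 PDE7A1 scintillation proximity assay with unlabeled cAMP varied from 5 nM to 2 μM, against fixed [3H]cAMP tracer. Two inhibitor concentrations tested, with AMP formation measured. Data analysed by Lineweaver−Burk plots. Triplicate measurements, mean ± SEM.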
# Mus musculus [15] = test: Antiinflammatory activity in C57BL/6J mouse MOG(35 to 55)-induced experimental autoimmune encephalomyelitis model assessed as inhibition of clinical symptoms at 10 mg/kg, ip dosed daily for 26 days starting at day 5 after disease onset measured on day 42 post-immunization; type: functional, organism-based; set-up: dose 10 mg/kg
# Mus musculus [16] = test: Toxicity in C57BL/6J mouse MOG(35 to 55)-induced experimental autoimmune encephalomyelitis model assessed as decrease in body weight at 10 mg/kg, ip dosed daily for 26 days starting at day 5 after disease onset measured on day 42 post-immunization; type: organism-based; set-up: dose 10 mg/kg, route intraperitoneal; conditions: in vivo, 624 h
# Homo sapiens [17] = organism: Homo sapiens; test: Selectivity index, ratio of IC50 for human recombinant PDE3A to IC50 for human recombinant PDE7A1
# Mus musculus [18] = test: Antiinflammatory activity in C57BL/6J mouse MOG(35 to 55)-induced experimental autoimmune encephalomyelitis model assessed as inhibition of clinical symptoms at 10 mg/kg, ip dosed daily for 16 days starting at day 5 after disease onset measured on day 32 post-immunization; type: functional, organism-based; set-up: dose 10 mg/kg
# [19] = Permeability across after 2 hrs 30 mins by pig brain lipid membrane based PAMPA-BBB assay; type: ADME; conditions: read-out: permeability
# Summary of the method: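 PAMPA-BBB assay. Donor wells coated with porcine polar brain lipid in dodecane (20 mg/mL). Compound dissolved in EtOH/PBS pH 7.4; acceptor holds PBS/EtOH 70/30. Sandwich left 2 h 30 min at 25 °C. Concentrations read by UV at 3−5 wavelengths, in three wells and two independent runs. Ten reference drugs included for validation.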
# [20] = target: 3',5'-cyclic-AMP phosphodiesterase 4D (Homo sapiens, UniProt Q08499); test: Inhibition of human recombinant PDE4D3 using fluorescein 3',5'-cyclic phosphate after 60 mins by IMAP fluorescence polarization assay
# Summary of the method: (§4)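 IMAP fluorescence polarization assay. Human recombinant PDE4B2 or PDE4D3 (0.05 U) incubated with 1 nM fluorescein adenosine 3′,5′-cyclic phosphate for 60 min at ambient temperature. Stopped with IMAP binding reagent and left 1 h before reading FP. IC50 from a sigmoidal dose−response fit.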
# [21] = target: 3',5'-cyclic-AMP phosphodiesterase 7B (Homo sapiens) (UniProt Q9NP56); test: Inhibition of human recombinant PDE7B-mediated [3H]cAMP hydrolysis at 10 uM after 20 mins by scintillation proximity assay; summary of the method: as §1
# [22] = target: 3',5'-cyclic-AMP phosphodiesterase 4B (Homo sapiens, UniProt Q07343); test: Inhibition of human recombinant PDE4B2 using fluorescein 3',5'-cyclic phosphate after 60 mins by IMAP fluorescence polarization assay; summary of the method: as §4
# Sequence of 3',5'-cyclic-AMP phosphodiesterase 4B (Q07343 whole entry): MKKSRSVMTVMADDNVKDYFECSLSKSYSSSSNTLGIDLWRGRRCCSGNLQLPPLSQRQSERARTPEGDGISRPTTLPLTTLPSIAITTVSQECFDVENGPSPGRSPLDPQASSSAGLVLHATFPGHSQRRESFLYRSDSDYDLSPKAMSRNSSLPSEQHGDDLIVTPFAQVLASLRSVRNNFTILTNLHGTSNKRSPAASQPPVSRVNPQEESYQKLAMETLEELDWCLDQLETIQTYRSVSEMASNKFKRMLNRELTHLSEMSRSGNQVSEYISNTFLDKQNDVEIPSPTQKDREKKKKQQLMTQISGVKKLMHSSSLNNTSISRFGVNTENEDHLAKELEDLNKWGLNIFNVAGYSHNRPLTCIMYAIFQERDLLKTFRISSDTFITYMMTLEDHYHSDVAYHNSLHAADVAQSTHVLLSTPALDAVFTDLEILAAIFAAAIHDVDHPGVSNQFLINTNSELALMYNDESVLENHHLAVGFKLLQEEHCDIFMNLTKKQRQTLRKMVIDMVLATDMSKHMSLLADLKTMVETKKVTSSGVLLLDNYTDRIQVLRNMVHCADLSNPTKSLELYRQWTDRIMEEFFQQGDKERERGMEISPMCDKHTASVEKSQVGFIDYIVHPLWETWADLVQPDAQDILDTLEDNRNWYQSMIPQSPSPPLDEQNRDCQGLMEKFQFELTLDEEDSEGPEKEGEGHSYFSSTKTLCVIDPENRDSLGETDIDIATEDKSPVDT
# T1 sequence (Q13946 whole entry): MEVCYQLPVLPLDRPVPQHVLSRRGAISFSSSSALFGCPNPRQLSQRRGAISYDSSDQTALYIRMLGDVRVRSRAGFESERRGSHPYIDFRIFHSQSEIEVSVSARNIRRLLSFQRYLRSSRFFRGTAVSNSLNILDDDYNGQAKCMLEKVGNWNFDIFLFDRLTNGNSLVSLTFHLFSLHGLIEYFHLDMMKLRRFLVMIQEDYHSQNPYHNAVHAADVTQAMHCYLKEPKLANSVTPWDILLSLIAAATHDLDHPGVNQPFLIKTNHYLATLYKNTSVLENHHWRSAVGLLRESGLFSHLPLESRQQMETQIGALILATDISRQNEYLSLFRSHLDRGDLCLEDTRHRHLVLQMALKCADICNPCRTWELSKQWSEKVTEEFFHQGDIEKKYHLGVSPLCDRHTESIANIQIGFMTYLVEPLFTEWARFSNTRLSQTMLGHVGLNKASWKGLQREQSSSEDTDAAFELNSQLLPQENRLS
# T2 sequence (Q14432 whole entry): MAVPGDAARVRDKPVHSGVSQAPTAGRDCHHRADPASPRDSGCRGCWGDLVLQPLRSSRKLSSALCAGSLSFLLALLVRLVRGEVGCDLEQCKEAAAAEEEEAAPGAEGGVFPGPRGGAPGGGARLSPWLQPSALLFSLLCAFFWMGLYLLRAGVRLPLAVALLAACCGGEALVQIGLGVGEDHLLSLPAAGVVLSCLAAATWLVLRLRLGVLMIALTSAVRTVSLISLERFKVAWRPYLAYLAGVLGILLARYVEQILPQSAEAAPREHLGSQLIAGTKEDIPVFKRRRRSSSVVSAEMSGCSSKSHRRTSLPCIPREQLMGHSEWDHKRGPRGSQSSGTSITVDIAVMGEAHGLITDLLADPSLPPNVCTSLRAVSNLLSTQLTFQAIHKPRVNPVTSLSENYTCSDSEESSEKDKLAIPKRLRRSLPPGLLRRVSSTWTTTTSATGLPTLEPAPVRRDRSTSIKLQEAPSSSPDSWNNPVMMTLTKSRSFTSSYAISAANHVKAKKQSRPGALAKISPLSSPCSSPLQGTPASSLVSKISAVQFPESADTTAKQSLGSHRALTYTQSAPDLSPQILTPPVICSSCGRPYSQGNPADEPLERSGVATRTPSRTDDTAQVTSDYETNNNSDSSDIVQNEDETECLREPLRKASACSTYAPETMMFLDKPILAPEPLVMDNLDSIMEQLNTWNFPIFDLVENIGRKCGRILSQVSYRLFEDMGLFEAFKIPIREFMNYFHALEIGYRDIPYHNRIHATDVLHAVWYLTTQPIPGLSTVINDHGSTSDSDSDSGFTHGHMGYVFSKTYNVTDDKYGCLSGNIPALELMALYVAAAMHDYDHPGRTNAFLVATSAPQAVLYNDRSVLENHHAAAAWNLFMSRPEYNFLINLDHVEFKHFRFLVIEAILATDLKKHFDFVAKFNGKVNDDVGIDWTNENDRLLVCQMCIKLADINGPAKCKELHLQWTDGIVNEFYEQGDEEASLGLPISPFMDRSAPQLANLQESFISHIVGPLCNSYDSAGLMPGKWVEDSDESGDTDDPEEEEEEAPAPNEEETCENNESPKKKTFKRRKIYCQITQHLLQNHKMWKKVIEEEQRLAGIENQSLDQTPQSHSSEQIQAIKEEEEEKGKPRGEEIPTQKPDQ
# Sequence of 3',5'-cyclic-AMP phosphodiesterase 4D (Q08499 whole entry): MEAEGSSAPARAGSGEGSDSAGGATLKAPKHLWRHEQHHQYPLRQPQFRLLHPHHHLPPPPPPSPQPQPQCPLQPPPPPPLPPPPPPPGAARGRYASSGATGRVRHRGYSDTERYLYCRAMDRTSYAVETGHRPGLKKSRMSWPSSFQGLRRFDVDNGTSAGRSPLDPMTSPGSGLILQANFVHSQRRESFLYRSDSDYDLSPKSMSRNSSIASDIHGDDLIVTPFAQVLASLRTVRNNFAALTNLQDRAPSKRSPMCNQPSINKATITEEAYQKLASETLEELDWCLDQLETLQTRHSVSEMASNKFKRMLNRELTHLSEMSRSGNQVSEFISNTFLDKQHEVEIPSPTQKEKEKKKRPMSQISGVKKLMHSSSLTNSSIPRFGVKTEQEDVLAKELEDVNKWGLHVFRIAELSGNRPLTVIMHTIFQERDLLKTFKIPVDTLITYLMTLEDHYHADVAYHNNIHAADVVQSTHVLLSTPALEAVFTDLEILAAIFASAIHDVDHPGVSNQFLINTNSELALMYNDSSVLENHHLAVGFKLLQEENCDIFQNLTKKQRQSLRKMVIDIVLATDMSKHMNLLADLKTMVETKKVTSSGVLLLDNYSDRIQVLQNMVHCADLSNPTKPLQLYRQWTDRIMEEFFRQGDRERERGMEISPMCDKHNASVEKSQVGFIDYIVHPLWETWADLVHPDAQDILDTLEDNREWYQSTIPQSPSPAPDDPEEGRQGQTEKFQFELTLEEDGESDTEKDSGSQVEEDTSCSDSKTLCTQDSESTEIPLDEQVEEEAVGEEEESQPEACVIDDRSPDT
# Sequence of 3',5'-cyclic-AMP phosphodiesterase 7B (Homo sapiens) (Q9NP56 whole entry): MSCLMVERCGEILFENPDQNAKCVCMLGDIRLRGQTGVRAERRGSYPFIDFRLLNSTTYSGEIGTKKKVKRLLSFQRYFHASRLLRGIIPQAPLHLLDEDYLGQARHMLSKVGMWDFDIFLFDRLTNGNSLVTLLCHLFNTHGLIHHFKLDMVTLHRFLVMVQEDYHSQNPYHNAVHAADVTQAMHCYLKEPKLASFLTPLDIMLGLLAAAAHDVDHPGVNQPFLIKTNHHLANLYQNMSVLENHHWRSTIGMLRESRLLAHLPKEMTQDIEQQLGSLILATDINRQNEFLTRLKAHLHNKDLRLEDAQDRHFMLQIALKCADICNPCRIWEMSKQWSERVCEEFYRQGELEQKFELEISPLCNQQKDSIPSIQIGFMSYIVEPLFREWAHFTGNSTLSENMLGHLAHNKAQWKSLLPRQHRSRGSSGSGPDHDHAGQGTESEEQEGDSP
smiles,measurement,setting,value
COc1cc(COC(=O)c2ccc(-c3ccccc3Cl)o2)cc(OC)c1OC,inhibition,[1],34.6%
COc1ccc(-c2ccc(C(=O)OCc3cc(OC)c(OC)c(OC)c3)o2)cc1,inhibition,[1],14%
CCOc1cc(COC(=O)c2ccc(-c3ccc(Cl)cc3Cl)o2)cc(OCC)c1OCC,inhibition,[1],31.1%
COc1ccc(C2CNC(=O)C2)cc1OC1CCCC1 (stereo not given),Activity,Astrocyte [2],Active
same,Activity,Microglia [3],Active
COc1cc(COC(=O)c2ccc(-c3ccc(Cl)cc3[N+](=O)[O-])o2)cc(OC)c1OC,inhibition,[1],49.1%
same,Activity,[4],Non-toxic
same,Activity,[5],Non-toxic
same,Activity,Astrocyte [6],Active
same,IC50,[7],7.31 µM
same,inhibition,[8],11%
same,Activity,Microglia [9],Active
CCOc1cc(COC(=O)c2ccc(-c3ccc(C)cc3)o2)cc(OCC)c1OCC,inhibition,[1],28%
COc1cc(COC(=O)c2ccc(-c3cccc(C(F)(F)F)c3)o2)cc(OC)c1OC,inhibition,[1],14%
COc1cc(COC(=O)c2ccc(-c3ccc([N+](=O)[O-])cc3)o2)cc(OC)c1OC,inhibition,[1],48%
same,Activity,[4],Non-toxic
same,Activity,[5],Non-toxic
same,Activity,Astrocyte [6],Active
same,IC50,[7],14.1 µM
same,Ratio IC50,Homo sapiens [10],4.15
same,inhibition,[8],57.1%
same,IC50,[11],3.4 µM
same,Activity,Microglia [9],Active
CCOc1cc(C(=O)OCc2ccc(-c3ccc(C)cc3)o2)cc(OCC)c1OCC,inhibition,[1],16.4%
COc1ccc(COC(=O)c2ccc(-c3ccccc3)o2)cc1,inhibition,[1],44.8%
COc1ccc(COC(=O)c2ccc(-c3ccc(Cl)cc3[N+](=O)[O-])o2)cc1,inhibition,[1],41.6%
COc1cc(CNC(=O)c2ccc(-c3cccc(C(F)(F)F)c3)o2)cc(OC)c1OC,inhibition,[1],23.5%
CCOc1cc(C(=O)OCc2ccc(-c3ccccc3)o2)cc(OCC)c1OCC,inhibition,[1],48.8%
same,Activity,[4],Non-toxic
same,Activity,[5],Non-toxic
same,Activity,Astrocyte [6],Active
same,IC50,[7],12.3 µM
same,Ratio IC50,Homo sapiens [10],0.12
same,inhibition,[8],3%
same,IC50,[11],104 µM
same,Activity,Microglia [9],Active
CC1CCCCC1NC(=O)C(c1ccccc1Cl)N(CCc1ccccc1Cl)C(=O)CCl (stereo not given),IC50,[12],0.88 µM
COc1cc(COC(=O)c2ccc(-c3cc(C(F)(F)F)ccc3Cl)o2)cc(OC)c1OC,inhibition,[1],8%
Cc1ccc([N+](=O)[O-])cc1S(=O)(=O)N(C)C,Activity,Astrocyte [2],Active
same,IC50,[7],0.09 µM
same,Activity,Microglia [3],Active
same,inhibition,[13],Active
COc1cc(COC(=O)c2ccc(C)o2)cc(OC)c1OC,inhibition,[1],-9.9%
CCOc1cc(C(=O)OCc2ccc(-c3ccc([N+](=O)[O-])cc3C)o2)cc(OCC)c1OCC,inhibition,[1],29%
same,IC50,[12],0.58 µM
CCOc1cc(COC(=O)c2ccc(-c3ccccc3)o2)cc(OCC)c1OCC,inhibition,[1],30.8%
COc1cc(COC(=O)c2ccc(-c3ccc(C)cc3)o2)cc(OC)c1OC,inhibition,[1],30.7%
CCOc1cc(COC(=O)c2ccc(-c3ccc([N+](=O)[O-])cc3)o2)cc(OCC)c1OCC,inhibition,[1],29.2%
COc1cc(COC(=O)c2ccc(-c3ccccc3C(F)(F)F)o2)cc(OC)c1OC,inhibition,[1],54.9%
same,Activity,[4],Non-toxic
same,Activity,[5],Non-toxic
same,Activity,Astrocyte [6],Active
same,IC50,[7],2.63 µM
same,Ratio IC50,Homo sapiens [10],1.44
same,inhibition,[8],74.9%
same,IC50,[11],1.8 µM
same,Activity,Microglia [9],Active
COc1cc(COC(=O)c2ccc(-c3ccc(Cl)cc3Cl)o2)cc(OC)c1OC,inhibition,[1],38.3%
COc1cc(CNC(=O)c2ccc(-c3ccc(C)cc3[N+](=O)[O-])o2)cc(OC)c1OC,inhibition,[1],70.5%
same,Activity,[4],Non-toxic
same,Activity,[5],Non-toxic
same,Activity,Astrocyte [6],Active
same,IC50,[7],3.2 µM
same,Ratio IC50,Homo sapiens [10],0.82
same,inhibition,[8],49.6%
same,IC50,[11],3.9 µM
same,Activity,Microglia [9],Active
same,Ki,[14],7.22 µM
CCOC(=O)c1sc(NC(=O)C(CC)OC(=O)C(CC(C)C)NC(=O)c2ccccc2)nc1C (stereo not given),IC50,[12],0.86 µM
COc1cc(COC(=O)c2ccco2)cc(OC)c1OC,inhibition,[1],10%
COc1cc(C(=O)OCc2ccc(-c3ccc([N+](=O)[O-])cc3)o2)cc(OC)c1OC,inhibition,[1],49.5%
same,IC50,[7],33.4 µM
CCOc1cc(C(=O)OCc2ccc(-c3ccc([N+](=O)[O-])cc3)o2)cc(OCC)c1OCC,inhibition,[1],39.9%
COc1cc(C(=O)OCc2ccc(-c3ccc(Cl)cc3Cl)o2)cc(OC)c1OC,inhibition,[1],24.4%
COc1cc(COC(=O)c2ccc(-c3ccc(C)cc3[N+](=O)[O-])o2)cc(OC)c1OC,inhibition,[1],28.8%
CCOc1cc(C(=O)OCc2ccc(-c3ccc(Cl)cc3Cl)o2)cc(OCC)c1OCC,inhibition,[1],3.7%
COc1cc(COC(=O)c2ccc(-c3ccccc3)o2)cc(OC)c1OC,Activity,Mus musculus [15],inactive
same,inhibition,[1],57.9%
same,Activity,[4],Non-toxic
same,Activity,Mus musculus [16],Toxic
same,Activity,[5],Non-toxic
same,Activity,Astrocyte [6],Active
same,Ratio IC50,Homo sapiens [17],10
same,Activity,Mus musculus [18],Active
same,Papp at 2.5 h,[19],81 nm/s
same,IC50,[20],66.3 µM
same,IC50,[7],5.17 µM
same,Ratio IC50,Homo sapiens [10],0.09
same,inhibition,[21],23.2%
same,inhibition,[8],46.1%
same,IC50,[11],54.6 µM
same,IC50,[22],12.4 µM
same,Activity,Microglia [9],Active
same,Ki,[14],5.91 µM
same,inhibition,[13],Active
